ChEMBL document CHEMBL2069237, “3-Hydroxy-3-methylglutaryl flavonol glycosides from Oxytropis falcata” (2012)

The compounds below were run on RAW264.7 (assay: Antiinflammatory activity in mouse RAW264.7 cells assessed as inhibition of lipopolysaccharide-induced nitric oxide production at 50 uM pre-incubated for 4 hrs before LPS challenge for 24 hrs by Griess assay).
Type: functional
Procedure, shortened: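 RAW 264.7 murine macrophages grown in DMEM with 10% FBS, 2 mmol/L L-glutamine, penicillin/streptomycin, 37 °C, 5% CO2. Cells (5 × 10^5/mL) preincubated 8 h, given compound at 10 or 50 μM for 4 h, then LPS (final 1 μg/mL) for 24 h. Nitrite in supernatant measured by Griess reagent, absorbance 570 nm, against sodium nitrite standard; expressed as % inhibition.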
In the case of `CC1O[C@@H](OC[C@H]2O[C@@H](Oc3c(-c4ccc(O)cc4)oc4cc(O)cc(O)c4c3=O)C(O[C@@H]3O[C@H](C)[C@H](O)C(O)C3O)C(O)[C@H]2O)C(O)[C@@H](O)[C@H]1O` (stereo partly specified) [MAURITIANIN], the inhibition at 50 µM is reported as < 5%.
In the case of `C[C@@H]1O[C@@H](OC[C@H]2O[C@@H](Oc3c(-c4ccc(O)cc4)oc4cc(O[C@@H]5O[C@@H](C)[C@H](O)[C@@H](O)[C@H]5O)cc(O)c4c3=O)[C@H](O)[C@@H](O)[C@@H]2O)[C@H](O)[C@H](O)[C@H]1O`, the inhibition at 50 µM is reported as < 5%.
In the case of `COc1cc(O)c2c(=O)c(O[C@@H]3O[C@H](CO[C@@H]4O[C@@H](C)[C@H](O)[C@@H](O)[C@H]4O)[C@H](O)[C@H](O)[C@H]3O[C@@H]3O[C@@H](C)[C@H](O)[C@@H](O)[C@H]3O)c(-c3ccc(O)cc3)oc2c1` [OXYTROFLAVOSIDE G], the inhibition at 50 µM is reported as < 5%.
With `COc1cc(O)c2c(=O)c(O[C@@H]3O[C@H](COC(=O)C[C@@](C)(O)CC(=O)O)[C@H](O)[C@H](O)[C@H]3O)c(-c3ccc(O)cc3)oc2c1` [OXYTROFLAVOSIDE D] the inhibition at 50 µM was < 5%.
In the case of `COc1cc(O)c2c(=O)c(O[C@@H]3O[C@H](CO)[C@H](O)[C@H](O)[C@H]3O[C@@H]3O[C@@H](C)[C@H](O)[C@@H](O)[C@H]3O)c(-c3ccc(O)cc3)oc2c1` [OXYTROFLAVOSIDE F], the inhibition at 50 µM is reported as < 5%.
With `COc1cc(O)c2c(=O)c(O[C@@H]3O[C@H](CO)[C@H](OC(=O)C[C@@](C)(O)CC(=O)O)[C@H](O)[C@H]3O[C@@H]3O[C@@H](C)[C@H](O)[C@@H](O)[C@H]3O)c(-c3ccc(O)cc3)oc2c1` [OXYTROFLAVOSIDE C] the inhibition at 50 µM was < 5%.
Compound `O=C(/C=C/c1ccccc1)c1ccc(O)cc1O` [2',4'-DIHYDROXYCHALCONE] has an inhibition at 50 µM of 40.1%.
`COc1cc(O)c2c(=O)c(O[C@@H]3O[C@H](COC(=O)C[C@@](C)(O)CC(=O)O)[C@H](O)[C@H](O)[C@H]3O)c(-c3ccc(O[C@@H]4O[C@H](CO)[C@@H](O)[C@H](O)[C@H]4O)cc3)oc2c1` [OXYTROFLAVOSIDE E] was tested, and the inhibition at 50 µM was < 5%.
`COc1cc(O)c2c(=O)c(O[C@@H]3O[C@H](COC(=O)C[C@@](C)(O)CC(=O)O)[C@H](O)[C@H](O)[C@H]3O[C@@H]3O[C@@H](C)[C@H](O)[C@@H](O)[C@H]3O)c(-c3ccc(O)cc3)oc2c1` [OXYTROFLAVOSIDE A] was tested, and the inhibition at 50 µM was < 5%.
`C[C@@H]1O[C@@H](OC[C@H]2O[C@@H](Oc3c(-c4ccc(O)cc4)oc4cc(O)cc(O)c4c3=O)[C@H](O)[C@@H](O)[C@H]2O)[C@H](O)[C@H](O)[C@H]1O` was tested, and the inhibition at 50 µM was < 5%.
With `COc1cc(O)c2c(=O)c(O[C@@H]3O[C@H](CO)[C@H](O)[C@H](OC(=O)C[C@@](C)(O)CC(=O)O)[C@H]3O[C@@H]3O[C@@H](C)[C@H](O)[C@@H](O)[C@H]3O)c(-c3ccc(O)cc3)oc2c1` [OXYTROFLAVOSIDE B] the inhibition at 50 µM was < 5%.
